Test results reported in ChEMBL document CHEMBL4680111, “Target Validation and Identification of Novel Boronate Inhibitors of the Plasmodium falciparum Proteasome” (J Med Chem, 2018).
Calls of active or inactive are those of the source. The calls are words filed in the database; no cut-off is given here.

Columns and labels:
[1] = Inhibition of Plasmodium falciparum 20S proteasome beta 1 subunit caspase-like activity using fluorogenic peptide Ac-nLPnLD-AMC as substrate in presence of PA28alpha incubated for 1 to 2 hrs by fluorescence microplate reader assay
[2] = target: T1, Proteasome subunit beta type-6 (Homo sapiens, UniProt P28072); assay: Inhibition of human 20S constitutive proteasome beta 1 subunit caspase-like activity using fluorogenic peptide Ac-nLPnLD-AMC as substrate in presence of PA28alpha incubated for 1 to 2 hrs by fluorescence microplate reader assay
T1 sequence (P28072 whole entry): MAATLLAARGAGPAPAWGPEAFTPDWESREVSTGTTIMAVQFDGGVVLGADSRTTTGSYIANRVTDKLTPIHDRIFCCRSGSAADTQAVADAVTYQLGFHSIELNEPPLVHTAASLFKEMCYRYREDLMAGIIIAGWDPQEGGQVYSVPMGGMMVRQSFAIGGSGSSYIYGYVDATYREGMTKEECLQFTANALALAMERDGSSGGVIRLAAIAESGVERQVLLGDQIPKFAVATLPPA

[3] = target: T2, Proteasome subunit beta type-7 (Homo sapiens, UniProt Q99436); assay: Inhibition of human 20S constitutive proteasome beta 2 subunit trypsin-like activity using fluorogenic peptide Ac-WLR-AMC as substrate in presence of PA28alpha incubated for 1 to 2 hrs by fluorescence microplate reader assay
T2 sequence (Q99436 whole entry): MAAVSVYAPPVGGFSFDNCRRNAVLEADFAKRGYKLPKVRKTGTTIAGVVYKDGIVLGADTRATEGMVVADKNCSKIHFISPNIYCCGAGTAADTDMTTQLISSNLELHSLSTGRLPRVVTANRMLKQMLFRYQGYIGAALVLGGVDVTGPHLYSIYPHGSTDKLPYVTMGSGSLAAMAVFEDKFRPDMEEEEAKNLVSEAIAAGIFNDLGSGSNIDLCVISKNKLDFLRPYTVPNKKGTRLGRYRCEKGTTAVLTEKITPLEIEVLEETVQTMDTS

[4] = target: T3, Proteasome Macropain subunit MB1 (Homo sapiens, UniProt P28074); assay: Inhibition of human 20S constitutive proteasome beta 5 subunit chymotrypsin-like activity using fluorogenic peptide Ac-WLA-AMC as substrate in presence of PA28alpha incubated for 1 to 2 hrs by fluorescence microplate reader assay
T3 sequence (P28074 whole entry): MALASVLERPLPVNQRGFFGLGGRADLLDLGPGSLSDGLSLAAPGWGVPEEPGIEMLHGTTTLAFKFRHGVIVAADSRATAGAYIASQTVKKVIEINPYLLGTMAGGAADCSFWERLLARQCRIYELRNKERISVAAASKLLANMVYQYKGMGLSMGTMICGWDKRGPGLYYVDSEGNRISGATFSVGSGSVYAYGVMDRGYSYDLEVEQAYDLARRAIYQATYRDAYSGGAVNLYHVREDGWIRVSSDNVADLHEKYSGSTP

[5] = target: T4, Proteasome subunit beta type-9 (Homo sapiens, UniProt P28065); assay: Inhibition of human 20S immunoproteasome beta 1 subunit caspase-like activity using fluorogenic peptide Ac-nLPnLD-AMC as substrate in presence of PA28alpha incubated for 1 to 2 hrs by fluorescence microplate reader assay
T4 sequence (P28065 whole entry): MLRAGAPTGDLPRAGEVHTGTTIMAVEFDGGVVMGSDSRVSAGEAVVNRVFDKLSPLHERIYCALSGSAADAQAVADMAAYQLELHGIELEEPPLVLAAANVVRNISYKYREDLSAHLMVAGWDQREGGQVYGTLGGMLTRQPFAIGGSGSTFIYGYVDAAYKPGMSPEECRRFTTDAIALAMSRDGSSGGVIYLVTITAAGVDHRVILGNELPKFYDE

[6] = target: T5, Proteasome subunit beta type-10 (Homo sapiens, UniProt P40306); assay: Inhibition of human 20S immunoproteasome beta 2 subunit trypsin-like activity using fluorogenic peptide Ac-WLR-AMC as substrate in presence of PA28alpha incubated for 1 to 2 hrs by fluorescence microplate reader assay
T5 sequence (P40306 whole entry): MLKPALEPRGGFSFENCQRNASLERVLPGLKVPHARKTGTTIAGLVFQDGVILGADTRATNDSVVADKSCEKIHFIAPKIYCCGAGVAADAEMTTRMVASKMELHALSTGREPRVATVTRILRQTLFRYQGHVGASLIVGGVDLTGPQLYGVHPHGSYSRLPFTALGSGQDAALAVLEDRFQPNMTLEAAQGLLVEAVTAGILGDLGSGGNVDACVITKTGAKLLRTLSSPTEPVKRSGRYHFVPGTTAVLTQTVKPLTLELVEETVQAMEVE

[7] = target: T6, Proteasome subunit beta type-8 (Homo sapiens, UniProt P28062); assay: Inhibition of human 20S immunoproteasome beta 5 subunit chymotrypsin-like activity using fluorogenic peptide Ac-WLA-AMC as substrate in presence of PA28alpha incubated for 1 to 2 hrs by fluorescence microplate reader assay
T6 sequence (P28062 whole entry): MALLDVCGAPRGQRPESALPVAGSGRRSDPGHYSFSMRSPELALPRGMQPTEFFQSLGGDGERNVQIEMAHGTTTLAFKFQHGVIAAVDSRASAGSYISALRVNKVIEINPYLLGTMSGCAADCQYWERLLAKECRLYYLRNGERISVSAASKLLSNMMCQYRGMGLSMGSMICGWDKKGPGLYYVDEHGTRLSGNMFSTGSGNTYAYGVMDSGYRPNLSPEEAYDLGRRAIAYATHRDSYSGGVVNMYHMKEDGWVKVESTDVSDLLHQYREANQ

Plasmodium falciparum [8] = assay: Antiplasmodial activity against sorbitol synchronized ring stage Plasmodium falciparum 3D7 assessed as reduction in parasitemia incubated for 72 hrs by Syto-61 staining dye based flow cytometry analysis; type: functional; conditions: read-out: LD50 (the source's name)
How it was run: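 Sorbitol-treated ring-stage parasites in O+ human erythrocytes were incubated with compound for 72 h, and viability was read in the second cycle. Read-out was Syto-61 (2 µM) flow cytometry of parasitemia, normalized to untreated and 2 µM DHA-killed controls. Mean ± SEM of three independent experiments.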

[9] = Selectivity index, ratio of LD50 for cytotoxicity against human HepG2 cells to LD50 for antiplasmodial activity against Plasmodium falciparum 3D7 sorbitol-treated ring stage; type: toxicity, cell-based; conditions: read-out: Selectivity Index
Plasmodium falciparum [10] = assay: Antiplasmodial activity against DHA-resistant and sorbitol synchronized ring stage forms of Plasmodium falciparum Cam3.II^R539T expressing K13 mutant assessed as reduction in parasitemia incubated for 3 hrs by pulse exposure based Syto-61 staining dye based flow cytometry analysis; type: functional; conditions: read-out: LD50 (the source's name)
How it was run: (§1)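 Tightly synchronized early-ring parasites (1-3 h post-invasion) exposed to compound for 3 h, then viability assessed in the next cycle. Cells stained with 2 µM Syto-61 and parasitemia read by flow cytometry, normalized to untreated and kill controls (2 µM DHA, 48-72 h). Mean ± SEM of three independent experiments.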

Plasmodium falciparum [11] = assay: Antiplasmodial activity against DHA-sensitive and sorbitol synchronized ring stage forms of Plasmodium falciparum Cam3.II^rev expressing K13 wild-type genotype assessed as reduction in parasitemia incubated for 3 hrs by pulse exposure based Syto-61 staining dye based flow cytometry analysis; type: functional; conditions: read-out: LD50 (the source's name); how it was run: as §1
[12] = tested on: Plasmodium falciparum 3D7; assay: Inhibition of 20S proteasome beta 5 subunit in bortezomib-resistant Plasmodium falciparum 3D7 assessed as inhibition of BMV037 probe labeling at 1 to 10 uM incubated for 1 hr by SDS-PAGE analysis; conditions: dose 1-10 µM

Compound `CC(C)C[C@H](NC(=O)[C@H](Cc1ccccc1)NC(=O)Cc1ccc(O)cc1)B(O)O` has an IC50 [1] of 600 nM, an IC50 [2] of 52 nM and an IC50 [3] of 680 nM. It also gave an IC50 [4] of 1.4 nM, an IC50 [5] of 5 nM and an IC50 [6] of 300 nM. The IC50 [7] was 1.3 nM, the LC50 (Plasmodium falciparum [8]) was 61 nM and the selectivity ratio [9] was 0.7. The LC50 (Plasmodium falciparum [10]) was 160 nM, the LC50 (Plasmodium falciparum [11]) was 180 nM and the inhibition [12] was “inactive”.

`CC(=O)N1CCC[C@@H]1C(=O)N[C@@H](C)C(=O)N[C@@H](Cc1ccccc1)B(O)O` gave an IC50 [1] of 3190 nM, an IC50 [2] of 3400 nM and an IC50 [3] greater than 10000 nM. The IC50 [4] was 220 nM, the IC50 [5] was 8 nM and the IC50 [6] was greater than 10000 nM. For the same compound, the IC50 [7] was 28 nM, the LC50 (Plasmodium falciparum [8]) was 120 nM and the selectivity ratio [9] was 56. The LC50 (Plasmodium falciparum [10]) was 820 nM, the LC50 (Plasmodium falciparum [11]) was 900 nM and the inhibition [12] was “Active”.

In the case of `Cc1ccc(S(=O)(=O)N[C@@H](CC(=O)NCC(C)(C)C)C(=O)N[C@@H](Cc2ccccc2)C(=O)N[C@@H](CC(C)C)B(O)O)cc1`, the IC50 [1] is reported as 1780 nM, the IC50 [2] is reported as 1600 nM and the IC50 [3] is reported as 440 nM. It also gave an IC50 [4] of 9 nM, an IC50 [5] of 29 nM and an IC50 [6] of 130 nM. For the same compound, the IC50 [7] was 5 nM, the LC50 (Plasmodium falciparum [8]) was 65 nM and the selectivity ratio [9] was 4. For the same compound, the LC50 (Plasmodium falciparum [10]) was 190 nM, the LC50 (Plasmodium falciparum [11]) was 210 nM and the inhibition [12] was “Active”.
